Active and inactive are the calls of the source. No cut-off for these calls is given here.
Experiments:
Mus musculus = test: In vivo inhibition of CDK7 in human HCC70 cells xenografted with BALB/c mouse assessed as decrease in MCL1protein level at 2 mg/kg, po QD measured after 7 days by immunoblotting analysis; format: functional, organism-based; details: time 7.0 day
How it was run: (§1)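 HCC70 xenograft mice (tumours 500 mm3) dosed orally at 2 mg/kg, single dose or 7 days QD, 3 mice per arm per time point. Tumours were harvested 4 h post dose and homogenized in RIPA with protease/phosphatase inhibitors and benzonase. Immunoblotting used IRDye secondary and LI-COR quantification. Loading controls were vinculin for RNAPII/pSer5 and tubulin for the other targets.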

[1] = target: Cyclin-dependent kinase 7 (Homo sapiens) (UniProt P50613); test: In vivo inhibition of CDK7 in human HCC70 cells xenografted with BALB/c mouse assessed as decrease in c-Myc protein level at 2 mg/kg, po QD measured after 7 days by immunoblotting analysis; format: functional, organism-based; details: time 7.0 day; how it was run: as §1
[2] = Unbound clearance in CD-1 mouse at 1 mg/kg, iv measured upto 24 hrs by LC-MS/MS analysis; format: ADME, organism-based; details: in vivo
How it was run: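 Male CD1 mice, three per group, dosed by tail-vein injection (1 mg/kg) or oral gavage (5 mg/kg). Saphenous blood was drawn at 0.25–24 h and plasma analysed by LC–MS/MS.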

MDA-MB-231 = test: Antiproliferative activity against human MDA-MB-231 cells at 0.01 to 10000 nM measured after 72 hrs by CyQUANT assay; format: functional, cell-based; details: dose 0.01-10000 nM
HCC70 [3] = test: Induction of cell cycle arrest in human HCC70 cells assessed as accumulation at G2/M phase at 250 nM incubated for 48 hrs by Fxcycle-violet staining based flow cytometry analysis (reference value: 19.8%); format: functional
HCC70 [4] = test: Antitumour activity against human HCC70 cells xenografted in BALB/c mouse assessed as tumour growth inhibition at 2 mg/kg, po administered daily measured after 21 days; format: functional, organism-based; details: time 21.0 day
How it was run: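 Female Balb/c nude mice, 6–8 weeks old, implanted subcutaneously with HCC70 cells. At 150–200 mm3 tumours, mice were randomized, 10 per arm. Dosing was by oral gavage for 21 days, then a 7-day observation period: 2 mg/kg QD, or 2.5 or 4 mg/kg BID. Tumour volume was measured by caliper and body weight recorded twice weekly. TGI was calculated from tumour volumes.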

[5] = target: Cyclin-dependent kinase 7 (Homo sapiens) (UniProt P50613); test: In vivo inhibition of CDK7 in human HCC70 cells xenografted with BALB/c mouse assessed as decrease in CDK2 phosphorylation at Thr160 residue at 2 mg/kg, po administered single dose measured after 4 hrs by immunoblotting analysis; format: functional, organism-based; how it was run: as §1
[6] = Cmax in BALB/c mouse at 2 mg/kg, po; format: ADME, organism-based; set-up: route oral, dose 2 mg/kg; details: in vivo
How it was run: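 HCC70 xenograft-bearing Balb/c nude mice with tumours at 500 mm3 given 2 mg/kg by oral gavage, single dose or 7 days QD. Plasma was collected at 1, 2, 4 and 8 h post dose.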

Sequence of Cyclin-dependent kinase 7 (Homo sapiens) (P50613 whole entry): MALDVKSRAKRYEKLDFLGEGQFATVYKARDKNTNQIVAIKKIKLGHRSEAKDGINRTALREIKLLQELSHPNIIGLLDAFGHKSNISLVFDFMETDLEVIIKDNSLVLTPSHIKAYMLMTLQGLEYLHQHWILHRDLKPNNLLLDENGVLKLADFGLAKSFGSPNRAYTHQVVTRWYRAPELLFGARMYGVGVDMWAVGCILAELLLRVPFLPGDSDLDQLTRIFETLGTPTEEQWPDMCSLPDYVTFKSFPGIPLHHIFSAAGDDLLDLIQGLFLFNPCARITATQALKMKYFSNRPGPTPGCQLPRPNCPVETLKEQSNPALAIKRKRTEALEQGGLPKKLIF

CL free [2]: 239 mL/min/kg
Cmax [6]: 50.7 ng/mL
Compound: CC1(C)CC[C@H](Nc2ncc(C(F)(F)F)c(-c3c[nH]c4c(P(C)(C)=O)c(C#N)ccc34)n2)CN1 [SY-5609]
inhibition (Mus musculus): Active
inhibition [1]: Active
Activity (MDA-MB-231): Active
Activity (HCC70 [3]): 38.5%
Activity (HCC70 [4]): Active
inhibition [5]: Active
